Test results as given in ChEMBL document CHEMBL1131196, “Design and synthesis of hydrazinopeptides and their evaluation as human leukocyte elastase inhibitors” (J Med Chem, 1998).
One block for each molecule: values may come before it. Numbered stars: 1 amine (or outer) side, 2 acyl side, 3 side chain; on linkers, the order of the positions; unused ones are H or OH. Square brackets hold non-standard residues; d marks the D form. Peptide text beside a SMILES is read from it. * marks the point of attachment. X1 = O=C([C@H]1CCCN1N[*:1])[*:2]; Cbz = O=C(OCc1ccccc1)*; NHiPr = CC(C)N*

How the values were obtained:
Neutrophil elastase = molecular target: T1, Neutrophil elastase (Homo sapiens, UniProt P08246); assay: Inhibition constant of compound measured toward human leukocyte elastase (HLE) at pH 8 and 25 degree C.
T1 sequence (P08246 whole entry): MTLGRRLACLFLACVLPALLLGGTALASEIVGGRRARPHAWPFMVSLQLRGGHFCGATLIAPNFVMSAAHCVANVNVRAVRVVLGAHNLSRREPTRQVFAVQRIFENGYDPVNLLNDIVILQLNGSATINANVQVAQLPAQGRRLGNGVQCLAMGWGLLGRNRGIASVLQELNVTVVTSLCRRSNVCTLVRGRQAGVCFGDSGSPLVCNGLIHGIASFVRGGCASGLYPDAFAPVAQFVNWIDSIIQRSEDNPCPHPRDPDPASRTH
In short: (§1)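 Chromogenic p-nitroanilide substrates, with MeO-Suc-Ala-Ala-Pro-Val-pNA for HLE. Enzymes were HLE 20 nM or PPE 22 nM, with inhibitors at 25–300 µM. Assays ran in 0.05 M Hepes pH 8.0 with 10% v/v DMSO at 25 °C, monitoring p-nitroaniline release continuously at 405 nm. Initial rates were fit to competitive inhibition. Ki came from a linear plot of Km(app)/Vm vs [I]; reversibility was checked by buffer exchange.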

Pancreatic elastase = Pancreatic elastase (Sus scrofa, UniProt P08419+P00772); assay: Inhibition constant of compound measured toward porcine Pancreatic elastase at pH 8 and 25 degree C.; type: protein assay; in short: as §1
[1] = molecular target: T2, Neutrophil elastase (Homo sapiens) (UniProt P08246); assay: (§2) Kinetic parameter was calculated by Michaelis equation catalyzed by Leukocyte elastase at 25 degree C and pH 8.
T2 sequence (whole entry): T1 sequence (P08246 whole entry)
In short: (§3)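 HLE at 200 nM, in 0.05 M Hepes pH 8.0 with 10% v/v DMSO and no NaCl, at 25 °C. Hydrolysis was read either by absorbance at 250 nm (substrate 5–50 µM) or by C8 reverse-phase HPLC (substrate 5–20 µM). For HPLC, products at 2–5 min were quantified against a Z-Ala-Ala-Pro-Val calibration. kcat and Km came from least-squares Michaelis fits. For HPLC, kcat/Km came from the linearized rate below Km.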

[2] = The catalytic efficiency is the ratio of kcat to that of Km.; in short: as §3
[3] = substrate: CC(C)NC(=O)[C@H](C)NC(=O)[C@H](C)NNC(=O)[C@@H](NC(=O)[C@H]1CCCN1C(=O)[C@H](C)NC(=O)[C@H](C)NC(=O)OCc1ccccc1)C(C)C; assay: as §2; in short: as §3
[4] = substrate: CC(C)NC(=O)[C@H](C)NC(=O)[C@H](C)NC(=O)[C@@H](NC(=O)[C@H]1CCCN1C(=O)[C@H](C)NC(=O)[C@H](C)NC(=O)OCc1ccccc1)C(C)C; assay: as §2; in short: as §3

- Ki (Neutrophil elastase): 65 µM
- Ki (Pancreatic elastase): 146 µM
Molecule: CC(C)NC(=O)[C@H](C)NC(=O)[C@H](C)NC(=O)[C@@H](NC(=O)[C@H]1CCCN1NC(=O)[C@H](C)NC(=O)[C@H](C)NC(=O)OCc1ccccc1)C(C)C (Cbz-AA[X1]VAA-NHiPr)

- k cat [1]: 2.24 s⁻¹
- k cat/Km [2]: 3150 M⁻¹ s⁻¹
Molecule: CC(C)NC(=O)[C@H](C)NC(=O)[C@H](C)NNC(=O)[C@@H](NC(=O)[C@H]1CCCN1C(=O)[C@H](C)NC(=O)[C@H](C)NC(=O)OCc1ccccc1)C(C)C

Continued, molecule first:

Molecule: CC(C)NC(=O)[C@H](C)NC(=O)[C@H](C)NC(=O)[C@@H](NNC(=O)[C@H]1CCCN1C(=O)[C@H](C)NC(=O)[C@H](C)NC(=O)OCc1ccccc1)C(C)C
- Ki (Neutrophil elastase): 595 µM
- Ki (Pancreatic elastase): 397 µM

Molecule: CC(C)NC(=O)[C@H](C)NC(=O)[C@H](C)NC(=O)[C@@H](NC(=O)[C@H]1CCCN1C(=O)[C@H](C)NC(=O)[C@H](C)NC(=O)OCc1ccccc1)C(C)C
- k cat [1]: 0.88 s⁻¹
- k cat/Km [2]: 6780 M⁻¹ s⁻¹

B1: Neutrophil elastase (Homo sapiens), P08246 (protein)
chain: T1 sequence (P08246 whole entry)
- Km [3]: 712 µM
- Km [4]: 131 µM
